Key:
[1] = (§1) Inhibition of programmed -1 ribosomal frameshifting in human MCF7 cells harboring pCherryGFP-CoV2-WT plasmid assessed as inhibition of GFP expression incubated for 30 mins by fluorescence microscopic analysis; assay type: functional, cell-based; conditions: MCF7, 0.5 h
Summary of the method: (§2)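 MCF-7 cells were treated with compound at various concentrations and transfected with an mCherry–FSE–GFP reporter: WT, a stop-codon negative control, or an in-frame no-FSE plasmid. GFP expression was the read-out, compared with a DMSO (0 μM) control. Data are mean ± SD of three independent experiments.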

MCF7 = experiment: as §1; assay type: functional, cell-based; summary of the method: as §2
[2] = Inhibition of programmed -1 ribosomal frameshifting in human MCF7 cells harboring pCherryGFP-CoV2-WT plasmid assessed as inhibition of GFP expression at 50 uM incubated for 30 mins by fluorescence microscopic analysis; assay type: functional; conditions: MCF7, 0.5 h; summary of the method: as §2

In the case of `CCNCC1CCN(c2c(F)cc3c(=O)c(C(=O)O)cn(CC)c3c2F)C1` (stereo not drawn) [MERAFLOXACIN], the IC50 [1] is reported as 33.5 µM.

For `COc1ccc(-c2nc(NCCN3CCOCC3)c3ccccc3n2)cc1`, the inhibition (MCF7) was “Dose-Dependent Effect”.

`COc1ccc(-c2nc(NCCN3CCOCC3)c3cc(OC)ccc3n2)cc1` showed an inhibition at 50 µM [2] of 50%.

— ChEMBL document CHEMBL5247673, “Discovery of Small Molecules Targeting the Frameshifting Element RNA in SARS-CoV-2 Viral Genome” (ACS Med Chem Lett, 2023)
